Article PMC4791037 (Environmental science & technology, 2015)

Columns and labels:
[1] = test system: genomic DNA damage in Chinese hamster ovary (CHO) cell line AS52, clone 11-4-8; assay: Single cell gel electrophoresis; type: cell-based; conditions: CHO cells, 4 h; for GTI (±SE), genotoxicity index: mean bootstrap value, calculated as (50%TDNA)^−1(10^3)
Method in brief: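 CHO AS52 clone 11-4-8 cells (Ham's F12, 5% FBS, 37 °C, 5% CO2) exposed to test compound, then run in microplate comet assay. %Tail DNA scored only over concentrations with viability >70%. Microgel means were averaged per concentration and tested by one-way ANOVA with Holm-Sidak versus control (P ≤ 0.05). 50% Tail DNA concentration came from regression. Bootstrap replicates gave GTI values (1/M).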

[2] = test system: Chinese hamster ovary (CHO) cell line AS52, clone 11-4-8; assay: CHO cell chronic cytotoxicity assay; type: cell-based; conditions: mean bootstrap value, calculated as (LC50)^−1(10^3); CHO cells, 72 h
[3] = CHO cell chronic cytotoxicity assay; type: cell-based, Chinese hamster; conditions: Chinese hamster, CHO cells, line AS52, clone 11-4-8

Compound | GTI (±SE), genotoxicity index [1] [M⁻¹] | CTI (±SE), cytotoxicity index [2] [M⁻¹] | genotoxicity (result in words) ([1]; SCGE assay) | CC50 at 72 h [3] [µM]
O=CC(Br)Br [DBAL, dibromoacetaldehyde] | 9.11 ± 0.60 | 207.5 ± 2.1 | – | –
O=CCBr [BAL, bromoacetaldehyde] | 2.68 ± 0.11 | 64.6 ± 3.5 | – | –
O=CC(Cl)(Br)Br [DBCAL, dibromochloroacetaldehyde] | 6.99 ± 0.28 | 200.2 ± 1.4 | – | –
O=CCI [IAL, iodoacetaldehyde] | 0.96 ± 0.03 | 170.4 ± 7.3 | – | –
O=CC(Cl)Cl [DCAL, dichloroacetaldehyde] | 1.26 ± 0.03 | 35.7 ± 0.8 | – | –
O=CC(Cl)(Cl)Cl [TCAL, trichloroacetaldehyde] | – | 0.94 ± 0.03 | not genotoxic | –
O=CC(Br)(Br)Br [TBAL, tribromoacetaldehyde] | 3.00 ± 0.03 | 279.8 ± 4.8 | – | 3.58
O=CC(Cl)Br (stereo not shown) [BCAL, bromochloroacetaldehyde] | 1.61 ± 0.21 | 207.4 ± 11.0 | – | –
O=CC(Cl)(Cl)Br [BDCAL, bromodichloroacetaldehyde] | 2.24 ± 0.05 | 51.1 ± 4.3 | – | –
